Structures are written as SMILES. In brackets after ≈: the same amount, converted by molar mass. Activity calls are given as the source filed them.

The subject of assay [1] is Mycolicibacterium smegmatis. The assay is described as follows: Antibacterial activity against Mycobacterium smegmatis MC2 155 under aerobic condition after 36 hrs by MTT assay. Format: functional. The note with it: str. MC2 155, 36 h. The procedure, abridged: (§1)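 MTT microdilution. Mid-log bacilli in 7H9 with 10% OADC, 0.5% glycerol, 0.05% Tween 80, seeded at 1 × 10⁴ CFU/0.1 mL (M. smegmatis) or 1 × 10⁵ CFU/0.1 mL (BCG, M. tuberculosis), then serially diluted sample added. Aerobic incubation at 37 °C; hypoxic incubation at 37 °C under N2 with 0.2% O2. MTT (0.5 mg/mL, 50 µL) added for 12 h more, OD560 read to give MIC.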

Assay [2] concerns Mycolicibacterium smegmatis. The assay is described as follows: Antibacterial activity against Mycobacterium smegmatis MC2 155 under hypoxic condition after 96 hrs by MTT assay. The assay is classed as functional. Conditions: str. MC2 155, 96 h. The method in brief:
as §1
For orientation: Tetrazolium assays rely on reduction of a dye to a coloured formazan, in cell work by metabolically active cells.

The nature of assay [3]: Inhibition of nybomycin probe (2) binding to pMV206 DNA (unknown origin) with cloned 700476 to 702854 bp of Mycobacterium bovis BCG genome overexpressed in Mycobacterium smegmatis ICHO1036 at 60 uM after 1 hr by agarose gel electrophoresis.
Assay [4] has as its system Mycobacterium tuberculosis. The assay is described as follows: Antibacterial activity against Mycobacterium tuberculosis H37Rv under aerobic condition after 7 days by MTT assay. The assay is classed as functional. Conditions: 168 h. The method in brief: as §1
Assay [5] deals with Mycobacterium tuberculosis. The assay is described as follows: Antibacterial activity against Mycobacterium tuberculosis T1413 under aerobic condition after 7 days by MTT assay. Format: functional. The note with it: T1413, 168 h. The procedure, abridged:
as §1

Assay [6] concerns Mycobacterium tuberculosis. The assay is described as follows: Antibacterial activity against Mycobacterium tuberculosis T1538 under aerobic condition after 7 days by MTT assay. The assay is classed as functional. The note with it: T1538, 168 h. The method in brief:
as §1

Assay [7] deals with Mycolicibacterium smegmatis. The assay is described as follows: Antibacterial activity against Mycobacterium smegmatis MC2 155 assessed as induction of morphological changes at 1 ug/ml after 48 hrs by phase contrast/scanning electron microscopic analysis. The note with it: str. MC2 155. The assay is classed as functional, organism-based.
The test system of assay [8] is Mycolicibacterium smegmatis. The assay is described as follows: Antibacterial activity against Mycobacterium smegmatis ICHO1034 harboring pMV206 with cloned 685769 to 689308 bp of Mycobacterium bovis BCG genome at 2 ug/ml by agar plate method. Format: functional, organism-based.
The subject of assay [9] is Mycolicibacterium smegmatis. The assay is described as follows: Antibacterial activity against Mycobacterium smegmatis ICHO1036 harboring pMV206 with cloned 700476 to 702854 bp of Mycobacterium bovis BCG genome at 2 ug/ml by agar plate method. Format: functional, organism-based.
For assay [10], the system named is Mycolicibacterium smegmatis. The assay is described as follows: Antibacterial activity against Mycobacterium smegmatis ICHO2012 harboring pYUB415 with cloned 686465 to 716464 bp of Mycobacterium bovis BCG genome at 2 ug/ml by agar plate method. Format: functional, organism-based.
The subject of assay [11] is Mycolicibacterium smegmatis. The assay is described as follows: Antibacterial activity against Mycobacterium smegmatis ICHO1035 harboring pMV206 with cloned 696695 to 700844 bp of Mycobacterium bovis BCG genome at 2 ug/ml by agar plate method. The assay is classed as functional, organism-based.
For assay [12], the system named is Mycolicibacterium smegmatis. The assay is described as follows: Antibacterial activity against Mycobacterium smegmatis ICHO1037 harboring pMV261 with cloned 4109204 to 4110235 bp of Mycobacterium bovis BCG genome at 2 ug/ml by agar plate method. The assay is classed as functional, organism-based.
Assay [13] has as its system Mycolicibacterium smegmatis. The assay is described as follows: Antibacterial activity against Mycobacterium smegmatis ICHO1034 harboring pMV206 with cloned 685769 to 689308 bp of Mycobacterium bovis BCG genome at 4 ug/ml by agar plate method. Format: functional, organism-based.
The subject of assay [14] is Mycolicibacterium smegmatis. The assay is described as follows: Antibacterial activity against Mycobacterium smegmatis ICHO1035 harboring pMV206 with cloned 696695 to 700844 bp of Mycobacterium bovis BCG genome at 4 ug/ml by agar plate method. The assay is classed as functional, organism-based.
Assay [15] relates to Mycolicibacterium smegmatis. The assay is described as follows: Antibacterial activity against Mycobacterium smegmatis ICHO1036 harboring pMV206 with cloned 700476 to 702854 bp of Mycobacterium bovis BCG genome at 4 ug/ml by agar plate method. Format: functional, organism-based.
Assay [16] concerns Mycolicibacterium smegmatis. The assay is described as follows: Antibacterial activity against Mycobacterium smegmatis ICHO1037 harboring pMV261 with cloned 4109204 to 4110235 bp of Mycobacterium bovis BCG genome at 4 ug/ml by agar plate method. The assay is classed as functional, organism-based.
The test system of assay [17] is Mycolicibacterium smegmatis. The assay is described as follows: Antibacterial activity against Mycobacterium smegmatis ICHO1038 harboring pMV261 with cloned 4126836 to 4129396 bp of Mycobacterium bovis BCG genome at 4 ug/ml by agar plate method. The assay is classed as functional, organism-based.
In assay [18] the test system is Mycolicibacterium smegmatis. The assay is described as follows: Antibacterial activity against Mycobacterium smegmatis ICHO2012 harboring pYUB415 with cloned 686465 to 716464 bp of Mycobacterium bovis BCG genome at 4 ug/ml by agar plate method. Format: functional, organism-based.
Assay [19] can be described thus: Binding affinity to pMV206 DNA (unknown origin) with cloned 700476 to 702854 bp of Mycobacterium bovis BCG genome overexpressed in Mycobacterium smegmatis ICHO1036 at 260 pmol after 1 hr by agarose gel electrophoresis.
Assay [20] in a line: Binding affinity to pMV206 DNA (unknown origin) at 260 pmol after 1 hr by agarose gel electrophoresis.
The nature of assay [21]: Binding affinity to pMV206 DNA (unknown origin) with cloned 696695 to 700844 bp of Mycobacterium bovis BCG genome overexpressed in Mycobacterium smegmatis ICHO1035 at 260 pmol after 1 hr by agarose gel electrophoresis.

By MIC is commonly meant the smallest concentration in the dilution series that meets the test's criterion for growth inhibition. The low end stands for a more susceptible organism, the high end for a less susceptible organism. For the compound `NNC(=O)c1ccncc1` [ISONIAZID], the minimal inhibitory concentration (MIC) was 2.5 µg/mL (≈ 18.2 µM) in assay [1] and 25 µg/mL (≈ 182 µM) in [2]. The inhibition result in assay [3] is “inactive”.

Consider `Cc1cc(=O)n2c3c(c4c(cc13)c(CO)cc(=O)n4C)OC2`, for which the minimal inhibitory concentration (MIC) is 1 µg/mL (≈ 3.35 µM) in assay [1]; 1 µg/mL (≈ 3.35 µM) in assay [2]; 4.2 µg/mL (≈ 14.1 µM) in [4]; 6.3 µg/mL (≈ 21.1 µM) in assay [5]; 5.2 µg/mL (≈ 17.4 µM) in [6]. Besides, the result in assay [7], in assay [11], in [12], in [13], in assay [14] and in [15] was Active. The outcome in assay [16] and in assay [17] was Active. Moreover, the outcome in assay [8], in [9], in [10] and in [18] was inactive. The inhibition entry in [3] was “Active”.

As to `COC(=O)CCCc1cn(CCOCCOCCOCCOCCOCCOCCOCCOCCOCCOCCNC(=O)CCCC[C@@H]2SC[C@@H]3NC(=O)N[C@@H]32)nn1`, the MIC in assay [1] and in [2] was greater than 200 µg/mL in each case. For the same compound, in assay [19], the result was inactive.

Turning to `Cc1cc(=O)n2c3c(c4c(cc13)c(COC(=O)CCCc1cn(CCOCCOCCOCCOCCOCCOCCOCCOCCOCCOCCNC(=O)CCCC[C@@H]3SC[C@@H]5NC(=O)N[C@@H]53)nn1)cc(=O)n4C)OC2`, the minimum inhibitory concentration (MIC) in assay [1] was determined as 25 µg/mL (≈ 21.8 µM); in assay [2] it was 6.25 µg/mL (≈ 5.46 µM). Besides, the result in [19], in [20] and in assay [21] was Active.

Source of the values: ChEMBL document CHEMBL3585292, “Anti-dormant mycobacterial activity and target analysis of nybomycin produced by a marine-derived Streptomyces sp” (2015).
